Results taken from ChEMBL document CHEMBL4387722.

Experiments:
[1] = system: Mycobacterium tuberculosis; test: Antitubercular activity against Mycobacterium tuberculosis H37Rv after 5 days at 200 uM relative to control; type: functional; details: 120 h
How it was run: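 M. tuberculosis grown in liquid culture with compound at a fixed 200 μM for 5 days. Growth inhibition expressed as percent of control.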

[2] = system: Mycobacterium tuberculosis; test: Antitubercular activity against Mycobacterium tuberculosis H37Rv after 5 days; type: functional, organism-based; details: 120 h
[3] = biological target: T1, Tyrosine-protein phosphatase non-receptor type 1 (Homo sapiens, UniProt P18031); test: Inhibition of human PTPN1 expressed in Escherichia coli Rosetta 2 (DE3) using pNPP as substrate after 45 mins by spectrophotometric method
T1 sequence (P18031 whole entry): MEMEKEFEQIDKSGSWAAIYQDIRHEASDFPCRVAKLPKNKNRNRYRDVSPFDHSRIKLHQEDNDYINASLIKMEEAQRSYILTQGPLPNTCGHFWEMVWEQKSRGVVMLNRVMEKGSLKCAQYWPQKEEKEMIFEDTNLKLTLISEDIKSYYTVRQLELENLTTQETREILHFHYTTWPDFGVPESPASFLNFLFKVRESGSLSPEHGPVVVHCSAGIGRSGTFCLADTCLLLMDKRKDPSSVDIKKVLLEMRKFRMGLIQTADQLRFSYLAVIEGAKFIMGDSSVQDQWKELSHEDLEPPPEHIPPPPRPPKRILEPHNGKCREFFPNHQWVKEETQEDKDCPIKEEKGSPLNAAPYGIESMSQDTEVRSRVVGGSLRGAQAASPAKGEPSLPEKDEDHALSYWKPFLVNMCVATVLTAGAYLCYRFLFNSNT

[4] = biological target: T2, Tyrosine-protein phosphatase non-receptor type 2 (Homo sapiens, UniProt P17706); test: Inhibition of human PTPN2 expressed in Escherichia coli Rosetta 2 (DE3) using pNPP as substrate after 45 mins by spectrophotometric method
T2 sequence (P17706 whole entry): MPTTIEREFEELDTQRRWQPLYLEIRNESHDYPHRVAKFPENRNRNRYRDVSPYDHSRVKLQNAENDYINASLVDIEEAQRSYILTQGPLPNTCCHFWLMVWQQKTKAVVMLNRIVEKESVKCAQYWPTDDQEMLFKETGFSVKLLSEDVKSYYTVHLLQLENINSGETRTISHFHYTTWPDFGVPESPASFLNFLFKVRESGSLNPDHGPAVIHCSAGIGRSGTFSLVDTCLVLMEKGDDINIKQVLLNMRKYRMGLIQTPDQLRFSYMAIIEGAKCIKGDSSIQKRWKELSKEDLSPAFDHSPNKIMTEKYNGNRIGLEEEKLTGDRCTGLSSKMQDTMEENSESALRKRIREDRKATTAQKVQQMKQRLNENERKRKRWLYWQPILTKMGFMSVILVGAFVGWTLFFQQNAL

E. coli GroEL/ES [5] = biological target: T3, E. coli GroEL/ES (Escherichia coli, UniProt P0A6F5); test: Inhibition of Escherichia coli GroEL expressed in Escherichia coliDH5alpha/Escherichia coli GroES expressed in Escherichia coli BL21 (DE3) assessed as reduction in GroEL/GroES-mediated denatured pig heart mitochondrial MDH refolding by measuring MDH enzyme activity using sodium mesoxalate as substrate after 20 to 40 mins by spectrometric analysis
[6] = biological target: T4, Malate dehydrogenase, mitochondrial (Sus scrofa, UniProt P00346); test: Inhibition of refolded pig heart mitochondrial MDH preincubated with Escherichia coli GroEL/GroES for 45 mins using sodium mesoxalate as substrate followed by compound addition and measured after 20 to 30 mins by spectrometric analysis
T4 sequence (P00346 whole entry): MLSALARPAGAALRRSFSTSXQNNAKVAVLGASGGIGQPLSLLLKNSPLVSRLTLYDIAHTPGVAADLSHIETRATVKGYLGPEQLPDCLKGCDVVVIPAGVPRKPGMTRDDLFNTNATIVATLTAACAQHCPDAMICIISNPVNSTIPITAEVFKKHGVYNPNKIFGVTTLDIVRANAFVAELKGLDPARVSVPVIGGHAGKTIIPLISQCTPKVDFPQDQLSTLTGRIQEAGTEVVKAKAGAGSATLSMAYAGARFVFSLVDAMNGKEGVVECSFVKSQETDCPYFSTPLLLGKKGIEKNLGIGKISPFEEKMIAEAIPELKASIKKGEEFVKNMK

[7] = biological target: T5, Phosphotyrosine protein phosphatase (Mycobacterium tuberculosis, UniProt A0A045ISB3); test: Inhibition of Mycobacterium tuberculosis His-tagged PtpB expressed in Escherichia coli Rosetta 2 (DE3) using pNPP as substrate after 30 mins by spectrophotometric method
T5 sequence (A0A045ISB3 whole entry): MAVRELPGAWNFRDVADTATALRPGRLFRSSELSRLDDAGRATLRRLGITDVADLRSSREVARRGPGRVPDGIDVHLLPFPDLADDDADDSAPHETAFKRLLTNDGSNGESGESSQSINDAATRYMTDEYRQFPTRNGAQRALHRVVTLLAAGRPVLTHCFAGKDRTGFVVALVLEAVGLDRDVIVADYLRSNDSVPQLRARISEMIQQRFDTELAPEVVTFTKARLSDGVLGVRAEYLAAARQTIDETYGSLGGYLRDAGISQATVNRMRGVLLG

[8] = Cytotoxicity against human HEK293 cells assessed as reduction in cell viability after 48 hrs by Alamar blue assay; type: cell-based
How it was run: (§1)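 Alamar Blue viability read-out. Human liver (THLE-3) and kidney (HEK 293) cells incubated with compound for 48 h. Tested in dose-response to derive CC50.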

HSP60/HSP10 = HSP60/HSP10 (Homo sapiens, UniProt P10809); test: Inhibition of human HSP60 expressed in Escherichia coli Rosetta 2(DE3)/human HSP10 expressed in Escherichia coli Rosetta 2(DE3) pLysS cells assessed as reduction in HSP60/HSP10-mediated denatured pig heart mitochondrial MDH refolding by measuring MDH enzyme activity using sodium mesoxalate as substrate after 40 to 60 mins by spectrometric analysis
E. coli GroEL/ES [9] = biological target: T3, E. coli GroEL/ES; test: Inhibition of Escherichia coli GroEL expressed in Escherichia coli DH5alpha/Escherichia coli GroES expressed in Escherichia coli BL21 (DE3) assessed as reduction in GroEL/GroES-mediated denatured rhodanese refolding by measuring rhodanese enzyme activity after 45 mins by Fe(SCN)3 dye based spectrometric analysis
[10] = Inhibition of refolded rhodanese (unknown origin) preincubated with Escherichia coli GroEL/GroES for 60 mins by measuring rhodanese enzyme activity followed by compound addition by Fe(SCN)3 dye based spectrometric analysis; parameters: species or system Homo sapiens
[11] = Cytotoxicity against human THLE3 cells assessed as reduction in cell viability after 48 hrs by Alamar blue assay; type: cell-based; how it was run: as §1
[12] = biological target: T6, Tyrosine-protein phosphatase non-receptor type 5 (Homo sapiens, UniProt P54829); test: Inhibition of human PTPN5 expressed in Escherichia coli Rosetta 2 (DE3) using pNPP as substrate after 45 mins by spectrophotometric method
T6 sequence (P54829 whole entry): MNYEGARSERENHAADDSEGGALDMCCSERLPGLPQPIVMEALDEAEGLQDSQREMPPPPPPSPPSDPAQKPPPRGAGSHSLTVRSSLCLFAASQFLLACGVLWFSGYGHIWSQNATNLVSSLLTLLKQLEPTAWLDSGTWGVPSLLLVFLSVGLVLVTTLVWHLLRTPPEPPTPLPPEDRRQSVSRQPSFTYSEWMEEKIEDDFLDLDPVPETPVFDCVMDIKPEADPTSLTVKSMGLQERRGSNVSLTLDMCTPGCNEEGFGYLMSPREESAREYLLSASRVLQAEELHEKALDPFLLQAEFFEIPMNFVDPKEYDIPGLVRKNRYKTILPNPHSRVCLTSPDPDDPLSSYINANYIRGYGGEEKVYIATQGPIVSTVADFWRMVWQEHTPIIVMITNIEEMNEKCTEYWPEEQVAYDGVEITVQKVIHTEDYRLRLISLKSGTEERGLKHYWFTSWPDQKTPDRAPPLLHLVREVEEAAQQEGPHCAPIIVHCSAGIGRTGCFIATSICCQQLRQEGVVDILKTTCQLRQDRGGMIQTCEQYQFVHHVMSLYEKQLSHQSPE

Chain of HSP60/HSP10 (P10809 whole entry): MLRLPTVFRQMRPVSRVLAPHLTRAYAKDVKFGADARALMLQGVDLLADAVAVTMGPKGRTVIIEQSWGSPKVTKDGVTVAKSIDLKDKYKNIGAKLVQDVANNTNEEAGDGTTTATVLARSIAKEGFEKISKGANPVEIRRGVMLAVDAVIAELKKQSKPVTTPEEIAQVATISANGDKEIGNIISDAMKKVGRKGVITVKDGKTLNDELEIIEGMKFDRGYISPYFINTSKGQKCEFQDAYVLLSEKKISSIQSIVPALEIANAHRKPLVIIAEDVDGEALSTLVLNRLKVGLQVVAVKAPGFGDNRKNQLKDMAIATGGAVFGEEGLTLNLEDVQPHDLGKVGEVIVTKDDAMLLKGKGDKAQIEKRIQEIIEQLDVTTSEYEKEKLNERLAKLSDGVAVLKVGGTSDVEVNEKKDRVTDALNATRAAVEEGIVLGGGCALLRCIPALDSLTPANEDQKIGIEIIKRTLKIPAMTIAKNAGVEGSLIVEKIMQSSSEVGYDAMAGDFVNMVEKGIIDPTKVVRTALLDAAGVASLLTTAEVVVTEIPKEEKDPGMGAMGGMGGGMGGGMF
Chain of HSP60/HSP10 (P61604 whole entry, further chain): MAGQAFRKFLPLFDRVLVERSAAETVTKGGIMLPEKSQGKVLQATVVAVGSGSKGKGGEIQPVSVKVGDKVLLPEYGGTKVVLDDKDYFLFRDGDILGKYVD
T3 sequence (P0A6F5 whole entry, looked up): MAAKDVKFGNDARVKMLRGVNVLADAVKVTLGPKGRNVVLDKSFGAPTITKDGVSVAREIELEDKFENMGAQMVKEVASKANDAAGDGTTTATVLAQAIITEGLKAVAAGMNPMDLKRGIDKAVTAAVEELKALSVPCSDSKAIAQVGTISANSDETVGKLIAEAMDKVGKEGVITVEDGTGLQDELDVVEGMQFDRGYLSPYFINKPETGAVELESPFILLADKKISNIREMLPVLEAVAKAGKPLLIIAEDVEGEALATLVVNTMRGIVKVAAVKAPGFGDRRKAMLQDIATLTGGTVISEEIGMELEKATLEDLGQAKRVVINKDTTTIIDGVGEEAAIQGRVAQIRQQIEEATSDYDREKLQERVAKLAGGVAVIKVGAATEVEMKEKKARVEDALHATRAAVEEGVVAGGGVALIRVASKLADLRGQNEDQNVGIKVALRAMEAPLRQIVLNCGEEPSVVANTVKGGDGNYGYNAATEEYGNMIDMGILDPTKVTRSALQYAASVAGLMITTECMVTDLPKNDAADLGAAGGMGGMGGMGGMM

Compound | inhibition at 200 µM [1] | EC50 [2] | IC50 [3] | IC50 [4] | IC50 (E. coli GroEL/ES [5]) | IC50 [6] | IC50 [7] | CC50 at 48 h [8] | IC50 (HSP60/HSP10) | IC50 (E. coli GroEL/ES [9]) | IC50 [10] | CC50 at 48 h [11] | IC50 [12]
CCc1ccc(S(=O)(=O)Nc2ccc(-c3nc4ccccc4o3)cc2)cc1 | 82% | 153 µM | 37 µM | 36 µM | 91 µM | > 63 µM | 46 µM | 82 µM | > 100 µM | 172 µM | > 100 µM | 77 µM | 31 µM
O=S(=O)(Nc1ccc(-c2nc3ccccc3o2)cc1)c1ccc(F)c(C(F)(F)F)c1 | 77% | > 200 µM | 40 µM | 36 µM | 34 µM | > 63 µM | 36 µM | 82 µM | 28 µM | 112 µM | > 100 µM | 72 µM | 43 µM
O=S(=O)(Nc1ccc2oc(-c3ccccc3)nc2c1)c1ccc(Cl)s1 | 71% | > 200 µM | 76 µM | 72 µM | > 100 µM | > 63 µM | 54 µM | > 100 µM | 70 µM | 234 µM | > 100 µM | 43 µM | 44 µM
O=S(=O)(Nc1ccc(-c2nc3ccccc3o2)cc1)c1ccc(F)cc1 | 83% | 144 µM | 68 µM | 76 µM | 93 µM | > 63 µM | 64 µM | > 100 µM | 73 µM | 224 µM | > 100 µM | 77 µM | 59 µM
O=S(=O)(Nc1ccc(-c2nc3ccccc3o2)cc1)c1ccc(Cl)s1 | 70% | 185 µM | 63 µM | 72 µM | 53 µM | > 63 µM | 32 µM | > 100 µM | 31 µM | 156 µM | > 100 µM | 85 µM | 64 µM
O=S(=O)(Nc1ccc(-c2nc3ccccc3o2)cc1)c1ccc(C(F)(F)F)cc1 | 78% | 161 µM | 35 µM | 38 µM | 77 µM | > 63 µM | 52 µM | 94 µM | 50 µM | 159 µM | > 100 µM | 71 µM | 39 µM
O=S(=O)(Nc1ccc(-c2nc3ccccc3o2)cc1)c1cccc(F)c1 | 80% | 185 µM | 62 µM | 80 µM | 92 µM | > 63 µM | 91 µM | > 100 µM | 71 µM | 225 µM | > 100 µM | > 100 µM | 54 µM
Cc1ccc(S(=O)(=O)Nc2ccc3oc(-c4ccccc4)nc3c2)cc1 | 87% | 172 µM | 48 µM | 49 µM | > 100 µM | > 63 µM | 68 µM | 75 µM | > 100 µM | 157 µM | > 100 µM | 53 µM | 39 µM
CCc1ccc(S(=O)(=O)Nc2ccc3oc(-c4ccccc4)nc3c2)cc1 | 87% | 148 µM | 57 µM | 55 µM | > 100 µM | > 63 µM | 67 µM | 81 µM | > 100 µM | 237 µM | > 100 µM | 63 µM | 42 µM
